Assay results reported in ChEMBL document CHEMBL1151957, “Design and synthesis of novel C14-hydroxyl substituted triptolide derivatives as potential selective antitumor agents” (J Med Chem, 2009).
The source made the active and inactive calls. The calls are words filed in the database; no cut-off is given here.

Experiments:
SK-OV-3 [1] = test: Cytotoxicity against human SKOV3 cells by SRB assay; type: functional, cell-based
Procedure, shortened: (§1)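 Cells grown in RPMI 1640 with 10% heat-inactivated FBS, 2 mmol/L glutamine, 10 mmol/L HEPES pH 7.4, 5% CO2, 37 °C; MCF-7/ADR also given 1 mmol/L pyruvate and 0.01 mg/mL insulin. Treated in triplicate with graded concentrations for 72 h at 37 °C, read by SRB. IC50 (50% growth inhibition vs control) by logit method; three independent experiments.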

MDA-MB-468 [2] = test: Cytotoxicity against human MDA-MB-468 cells by SRB assay; type: functional, cell-based; procedure, shortened: as §1
PC-3 [3] = test: Cytotoxicity against human PC3 cells by SRB assay; type: functional, cell-based; procedure, shortened: as §1
PC-3 [4] = test: Antitumor activity against human PC3 cells xenografted in BALB/cA nu/nu mouse assessed as tumor growth inhibition at 4 mg/kg, po measured on day 21 postinfection; type: functional, organism-based; parameters: dose 4 mg/kg
Procedure, shortened: (§2)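 Nude BALB/cA nu/nu mice, 4-5 weeks old, received 1 mm³ tumor fragments implanted sc into the right flank by trocar. At 100-200 mm³ they were randomized, six per group, and dosed po daily in vehicle; controls got vehicle alone. Calipers twice weekly; V = length×width²/2; RTV = Vt/V0; T/C (%) = mean RTV treated / mean RTV control ×100. Student t test.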

MDA-MB-231 = test: Cytotoxicity against human MDA-MB-231 cells after 72 hrs […]; type: functional, cell-based; settings: MDA-MB-231, 72 h
Procedure, shortened: (§3)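 Cells grown at 37 °C in 5% CO2 in RPMI 1640 with 10% heat-inactivated FBS, glutamine, antibiotics and HEPES; MCF-7 medium also had sodium pyruvate and insulin. Cells in 96-well plates were treated in triplicate with graded concentrations for 72 h at 37 °C. Read-out was MTT for leukemia lines and SRB for solid-tumor lines. IC50 was set relative to control by the logit method, as mean ± SD of three independent experiments.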

HCT-15 = test: Cytotoxicity against human HCT15 cells after 72 hrs […]; type: functional, cell-based; settings: HCT-15, 72 h; procedure, shortened: as §3
[5] = Cytotoxicity against human 786-O cells after 72 hrs […]; type: functional, cell-based; settings: 786-0, 72 h; procedure, shortened: as §3
MDA-MB-468 [6] = test: Antitumor activity against human MDA-MB-468 cells xenografted in BALB/cA nu/nu mouse assessed as tumor growth inhibition at 1 to 4 mg/kg, po; type: functional, organism-based; procedure, shortened: as §2
SMMC-7721 [7] = test: Antitumor activity against human SMMC7721 cells xenografted in BALB/cA nu/nu mouse assessed as tumor growth inhibition at 1 to 4 mg/kg, po; type: functional, organism-based; procedure, shortened: as §2
HCT-116 = test: Cytotoxicity against human HCT116 cells after 72 hrs […]; type: functional, cell-based; settings: HCT-116, 72 h; procedure, shortened: as §3
Mus musculus [8] = test: Toxicity in BALB/cA nu/nu mouse assessed as change in body weight at 1 to 4 mg/kg, po; type: organism-based; parameters: dose 1-4 mg/kg, route oral; settings: in vivo
Procedure, shortened: (§4)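 Female-unspecified BALB/cA nu/nu mice, 4-5 weeks old, carried sc 1 mm³ tumor fragments in the right flank. At 100-200 mm³, mice were randomized six per group and given compound po daily in vehicle, with vehicle-only controls, over about 21 days. Endpoints were deaths, systemic toxicity, body weight, and gross anatomy of liver and kidney.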

Mus musculus [9] = test: Toxicity in BALB/cA nu/nu mouse assessed as change in kidney gross anatomy at 1 to 4 mg/kg, po; type: organism-based; parameters: dose 1-4 mg/kg, route oral; settings: in vivo; procedure, shortened: as §4
SGC-7901 [10] = test: Antitumor activity against human SGC7901 cells xenografted in BALB/cA nu/nu mouse assessed as tumor growth inhibition at 4 mg/kg, po; type: functional; parameters: scale not given: the % may be the effect or the level left; procedure, shortened: as §2
[11] = Cytotoxicity against multidrug-resistant human K562/A02 cells by MTT assay
[12] = Cytotoxicity against human HO8910 cells after 72 hrs by […]; type: functional, cell-based; settings: HO-8910, 72 h; procedure, shortened: as §3
[13] = Cytotoxicity against human SW1116 cells after 72 hrs by […]; type: functional, cell-based; settings: SW 1116, 72 h; procedure, shortened: as §3
Mus musculus [14] = test: Toxicity in BALB/cA nu/nu mouse assessed as mortality at 1 to 4 mg/kg, po; type: organism-based; parameters: dose 1-4 mg/kg, route oral; settings: in vivo; procedure, shortened: as §4
PC-3 [15] = test: Antitumor activity against human PC3 cells xenografted in BALB/cA nu/nu mouse assessed as tumor growth inhibition at 2 mg/kg, po measured on day 21 postinfection; type: functional, organism-based; parameters: dose 2 mg/kg; procedure, shortened: as §2
Bel-7402 = test: Cytotoxicity against human Bel7402 cells after 72 hrs by […]; type: functional, cell-based; settings: Bel-7402, 72 h; procedure, shortened: as §3
Mus musculus [16] = test: Toxicity in BALB/cA nu/nu mouse assessed as change in liver gross anatomy at 1 to 4 mg/kg, po; type: organism-based; parameters: dose 1-4 mg/kg, route oral; settings: in vivo; procedure, shortened: as §4
SGC-7901 [17] = test: Cytotoxicity against human SGC7901 cells after 72 hrs by SRB assay; settings: SGC-7901, 72 h
MOLT-4 = test: Cytotoxicity against human MOLT4 cells after 72 hrs by MTT assay; type: functional, cell-based; settings: MOLT-4, 72 h; procedure, shortened: as §3
KB [18] = test: Cytotoxicity against human KB cells after 72 hrs […]; type: functional, cell-based; procedure, shortened: as §3
SK-OV-3 [19] = test: Antitumor activity against human SKOV3 cells xenografted in BALB/cA nu/nu mouse assessed as tumor growth inhibition at 2 mg/kg, po measured on day 21 postinfection; type: functional; parameters: scale not given: the % may be the effect or the level left; procedure, shortened: as §2
U-251 = test: Cytotoxicity against human U251 cells after 72 hrs […]; type: functional, cell-based; settings: U-251, 72 h; procedure, shortened: as §3
[20] = Cytotoxicity against human Rh30 cells after 72 hrs by […]; type: functional, cell-based; settings: SJRH30, 72 h; procedure, shortened: as §3
K562 [21] = test: Cytotoxicity against human K562 cells after 72 hrs by MTT assay; type: functional, cell-based; settings: K562, 72 h; procedure, shortened: as §3
[22] = Cytotoxicity against multidrug-resistant human MCF7/ADR cells by SRB assay; type: functional, cell-based; settings: NCI/ADR-RES; procedure, shortened: as §1
HeLa = test: Cytotoxicity against human HeLa cells after 72 hrs […]; type: functional, cell-based; procedure, shortened: as §3
SK-OV-3 [23] = test: Antitumor activity against human SKOV3 cells xenografted in BALB/cA nu/nu mouse assessed as tumor growth inhibition at 4 mg/kg, po measured on day 21 postinfection; type: functional; parameters: scale not given: the % may be the effect or the level left; procedure, shortened: as §2
MCF7 [24] = test: Cytotoxicity against human MCF7 cells after 72 hrs […]; type: functional, cell-based; settings: MCF7, 72 h; procedure, shortened: as §3
KB [25] = test: Resistant factor, ratio of IC50 for multidrug-resistant human KB/VCR cells to IC50 for human KB cells; type: functional
Procedure, shortened: (§5)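 Resistance factor is the IC50 in the MDR line divided by the IC50 in its parental line. Both come from 72 h growth-inhibition assays: MTT for the leukemia pair, SRB for the solid-tumor pairs.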

SK-OV-3 [26] = test: Cytotoxicity against human SKOV3 cells after 72 hrs by […]; type: functional, cell-based; settings: SK-OV-3, 72 h; procedure, shortened: as §3
K562 [27] = test: Resistant factor, ratio of IC50 for multidrug-resistant human K562/A02 cells to IC50 for human K562 cells; type: functional; procedure, shortened: as §5
A549 = test: Cytotoxicity against human A549 cells after 72 hrs by SRB assay; settings: A549, 72 h
Mus musculus [28] = test: Systemic toxicity in BALB/cA nu/nu mouse at 1 to 4 mg/kg, po; type: organism-based; parameters: dose 1-4 mg/kg, route oral; settings: in vivo; procedure, shortened: as §4
MDR = test: Cytotoxicity against multidrug-resistant human KB/VCR cells by SRB assay in presence of MDR reversing agent verapamil; type: functional, cell-based
Procedure, shortened: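 KB/VCR cells exposed to test agents together with the MDR reversal agent verapamil. Growth inhibition was read by SRB assay after 72 h treatment; each point is the mean of three independent experiments.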

MKN-28 = test: Cytotoxicity against human MKN28 cells after 72 hrs […]; type: functional, cell-based; settings: MKN-28, 72 h; procedure, shortened: as §3
SMMC-7721 [29] = test: Cytotoxicity against human SMMC7721 cells after 72 hrs […]; type: functional, cell-based; settings: SMMC-7721, 72 h; procedure, shortened: as §3
DU-145 = test: Cytotoxicity against human DU145 cells after 72 hrs by […]; type: functional, cell-based; settings: DU-145, 72 h; procedure, shortened: as §3
PC-3 [30] = test: Cytotoxicity against human PC3 cells after 72 hrs by […]; type: functional, cell-based; settings: PC-3, 72 h; procedure, shortened: as §3
MCF7 [31] = test: Resistant factor, ratio of IC50 for multidrug-resistant human MCF7/ADR cells to IC50 for human MCF7 cells; type: functional; procedure, shortened: as §5
SK-OV-3 [32] = test: Antitumor activity against human SKOV3 cells xenografted in BALB/cA nu/nu mouse assessed as tumor growth inhibition at 1 mg/kg, po relative to control; type: functional; procedure, shortened: as §2

## CC(C)[C@]1(O)[C@H](Cl)[C@@H]2O[C@]23[C@]2(O[C@H]2C[C@H]2C4=C(CC[C@@]23C)C(=O)OC4)[C@]12CO2
SK-OV-3 [1]
  IC50: 140 nM
MDA-MB-468 [2]
  IC50: 210 nM
PC-3 [3]
  IC50: 470 nM

## CC(C)[C@]12O[C@H]1[C@@H]1O[C@]13[C@]1(O[C@H]1C[C@H]1C4=C(CC[C@@]13C)C(=O)OC4)[C@]21CO1
PC-3 [4]
  Activity: Active
MDA-MB-231
  IC50: 280 nM
HCT-15
  IC50: 648 nM
[5]
  IC50: 386 nM
SK-OV-3 [1]
  IC50: 100 nM
MDA-MB-468 [6]
  Activity: inactive
SMMC-7721 [7]
  Activity: inactive
HCT-116
  IC50: 219 nM
Mus musculus [8]
  Activity: Non-toxic
Mus musculus [9]
  Activity: Non-toxic
SGC-7901 [10]
  Activity: 75%
[11]
  IC50: 740 nM
[12]
  IC50: 538 nM
[13]
  IC50: 907 nM
Mus musculus [14]
  Activity: Non-toxic
PC-3 [15]
  Activity: Active
Bel-7402
  IC50: 332 nM
Mus musculus [16]
  Activity: Non-toxic
SGC-7901 [17]
  IC50: 175 nM
MOLT-4
  IC50: 251 nM
KB [18]
  IC50: 615 nM
SK-OV-3 [19]
  Activity: 87.5%
U-251
  IC50: 657 nM
[20]
  IC50: 293 nM
K562 [21]
  IC50: 421 nM
[22]
  IC50: 910 nM
HeLa
  IC50: 507 nM
SK-OV-3 [23]
  Activity: 97.4%
MCF7 [24]
  IC50: 360 nM
KB [25]
  Ratio IC50: 0.77
SK-OV-3 [26]
  IC50: 270 nM
MDA-MB-468 [2]
  IC50: 180 nM
K562 [27]
  Ratio IC50: 1.76
A549
  IC50: 702 nM
Mus musculus [28]
  Activity: Non-toxic
MDR
  Activity: Active
MKN-28
  IC50: 2540 nM
SMMC-7721 [29]
  IC50: 350 nM
DU-145
  IC50: 256 nM
PC-3 [30]
  IC50: 637 nM
PC-3 [3]
  IC50: 270 nM
MCF7 [31]
  Ratio IC50: 2.53
SK-OV-3 [32]
  T/C: 50.2%

## CC(C)[C@]12O[C@H]1[C@@H]1O[C@]13[C@]1(O[C@H]1C=C1C4=C(CC[C@@]13C)C(=O)OC4)[C@]21CO1
SK-OV-3 [1]
  IC50: 570 nM
MDA-MB-468 [2]
  IC50: 1140 nM
PC-3 [3]
  IC50: 1800 nM

## CC(C)[C@]12O[C@H]1[C@@H]1O[C@]13[C@]1(O[C@H]1C[C@H]1C4=C(CC[C@@]13C)C(=O)OC4)[C@]21COS(=O)(=O)O1
SK-OV-3 [1]
  IC50: > 100000 nM
MDA-MB-468 [2]
  IC50: > 100000 nM
PC-3 [3]
  IC50: 13900 nM

## CC[C@]1(O)C[C@H]2CN(CCc3c([nH]c4ccccc34)[C@@](C(=O)OC)(c3cc4c(cc3OC)N(C=O)[C@H]3[C@@](O)(C(=O)OC)[C@H](OC(C)=O)[C@]5(CC)C=CCN6CC[C@]43[C@@H]65)C2)C1
MDR
  Activity: Active
